Test results reported in ChEMBL document CHEMBL3784931, “Synthesis and evaluation of novel angiotensin II receptor 1 antagonists as anti-hypertension drugs” (Bioorg Med Chem, 2016).
Activity calls are given as the source filed them. The calls are words filed in the database; no cut-off is given here.

Columns and labels:
[1] = Elimination rate constant in Wistar rat kidney at 10 mg/kg, po after 0.5 to 72 hrs by HPLC analysis; assay type: ADME, organism-based
Method in brief: (§1)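 Wistar rats were dosed orally and killed by abdominal aorta transection at 0.5, 1, 2, 4, 6, 8, 12, 24, 48 and 72 h. Organs were excised at once, minced and homogenized at 4 °C in normal saline to a 25% (w/v) homogenate. After spinning at 3000 × g, 4 °C, 10 min, supernatants were analysed by HPLC. Values are mean ± SEM, n = 5 per point.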

[2] = Terminal half life in Wistar rat kidney at 10 mg/kg, po after 0.5 to 72 hrs by HPLC analysis; assay type: ADME, organism-based; settings: read-out: beta t1/2 (converted); method in brief: as §1
Kidney = assay: AUC (0 to 72 hrs) in Wistar rat kidney at 10 mg/kg, po by HPLC analysis; assay type: ADME, organism-based; design: dose 10 mg/kg, time < 72 hr, route oral; settings: in vivo; method in brief: as §1
[3] = Tmax in Wistar rat brain at 10 mg/kg, po after 0.5 to 72 hrs by HPLC analysis; assay type: ADME, organism-based; method in brief: as §1
[4] = Cmax in Wistar rat brain at 10 mg/kg, po after 0.5 to 72 hrs by HPLC analysis; assay type: ADME, organism-based; design: dose 10 mg/kg, route oral; method in brief: as §1
[5] = Elimination rate constant in Wistar rat brain at 10 mg/kg, po after 0.5 to 72 hrs by HPLC analysis; assay type: ADME, organism-based; method in brief: as §1
[6] = Terminal half life in Wistar rat brain at 10 mg/kg, po after 0.5 to 72 hrs by HPLC analysis; assay type: ADME, organism-based; settings: read-out: beta t1/2 (converted); method in brief: as §1
Brain = assay: AUC (0 to 72 hrs) in Wistar rat brain at 10 mg/kg, po by HPLC analysis; assay type: ADME, organism-based; design: dose 10 mg/kg, time < 72 hr, route oral; settings: in vivo; method in brief: as §1
[7] = Tmax in Wistar rat stomach at 10 mg/kg, po after 0.5 to 72 hrs by HPLC analysis; assay type: ADME, organism-based; method in brief: as §1
[8] = Cmax in Wistar rat stomach at 10 mg/kg, po after 0.5 to 72 hrs by HPLC analysis; assay type: ADME, organism-based; design: dose 10 mg/kg, route oral; method in brief: as §1
[9] = Elimination rate constant in Wistar rat stomach at 10 mg/kg, po after 0.5 to 72 hrs by HPLC analysis; assay type: ADME, organism-based; method in brief: as §1
[10] = Terminal half life in Wistar rat stomach at 10 mg/kg, po after 0.5 to 72 hrs by HPLC analysis; assay type: ADME, organism-based; settings: read-out: beta t1/2 (converted); method in brief: as §1
Stomach = assay: AUC (0 to 72 hrs) in Wistar rat stomach at 10 mg/kg, po by HPLC analysis; assay type: ADME, organism-based; design: time < 72 hr, dose 10 mg/kg, route oral; settings: in vivo; method in brief: as §1
[11] = Acute toxicity in ICR mouse assessed as mortality at 1200 mg/kg, ig administered daily for 2 weeks measured during compound dosing; assay type: organism-based; settings: in vivo, po
Method in brief: (§2)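 ICR mice, sixty in total, half male and half female, 20 ± 2 g. Intragastric dosing at 1200, 1600, 2133.3, 2844.40, 5056.79 or 6742.38 mg/kg. Animals watched daily over two weeks for survival and physiological abnormalities or untoward reactions. Percent mortality recorded per dose group.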

[12] = Acute toxicity in ICR mouse assessed as mortality at 1600 mg/kg, ig administered daily for 2 weeks measured during compound dosing; assay type: organism-based; settings: in vivo, po; method in brief: as §2
[13] = Acute toxicity in ICR mouse assessed as mortality at 2133.30 mg/kg, ig administered daily for 2 weeks measured during compound dosing; assay type: organism-based; settings: in vivo, po, 2133.3 mg/kg; method in brief: as §2
[14] = Acute toxicity in ICR mouse assessed as mortality at 2844.40 mg/kg, ig administered daily for 2 weeks measured during compound dosing; assay type: organism-based; settings: in vivo, po, 2844.4 mg/kg; method in brief: as §2
[15] = Acute toxicity in ICR mouse assessed as mortality at 5056.79 mg/kg, ig administered daily for 2 weeks measured during compound dosing; assay type: organism-based; settings: in vivo, po; method in brief: as §2
[16] = Acute toxicity in ICR mouse assessed as mortality at 6742.38 mg/kg, ig administered daily for 2 weeks measured during compound dosing; assay type: organism-based; settings: in vivo, po; method in brief: as §2
[17] = Acute toxicity in ICR mouse assessed as mortality administered intragastrically daily for 2 weeks measured during compound dosing; assay type: organism-based; settings: in vivo, po
Method in brief: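 Sixty normal ICR mice (half male, half female, 20 ± 2 g) given intragastric doses of 1200, 1600, 2133.3, 2844.40, 5056.79 and 6742.38 mg/kg. Survival checked daily for two weeks.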

Mus musculus [18] = assay: Acute toxicity in ICR mouse assessed as skin changes at 1200 mg/kg, ig administered daily for 2 weeks measured during compound dosing; assay type: organism-based; settings: in vivo, po, 336 h; method in brief: as §2
Mus musculus [19] = assay: Acute toxicity in ICR mouse assessed as mobility at 1200 mg/kg, ig administered daily for 2 weeks measured during compound dosing; assay type: organism-based; settings: in vivo, po, 336 h; method in brief: as §2
Mus musculus [20] = assay: Acute toxicity in ICR mouse assessed as aggressiveness at 1200 mg/kg, ig administered daily for 2 weeks measured during compound dosing; assay type: organism-based; settings: in vivo, po, 336 h; method in brief: as §2
Mus musculus [21] = assay: Acute toxicity in ICR mouse assessed as respiratory movements at 1200 mg/kg, ig administered daily for 2 weeks measured during compound dosing; assay type: organism-based; settings: in vivo, po, 336 h; method in brief: as §2
Mus musculus [22] = assay: Acute toxicity in ICR mouse assessed as hyperthyroidism at 1600 to 6742.38 mg/kg, ig administered daily for 2 weeks measured 5 hrs post last dose; assay type: organism-based; settings: in vivo, po; method in brief: as §2
Mus musculus [23] = assay: Acute toxicity in ICR mouse assessed as change in body weight at 1200 to 6742.38 mg/kg, ig administered daily for 2 weeks during compound dosing; assay type: organism-based; settings: in vivo, po, 336 h
Method in brief: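 Male and female ICR mice (20 ± 2 g) received intragastric doses of 1200–6742.38 mg/kg. Body weight of surviving mice compared after two weeks of observation.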

Mus musculus [24] = assay: Acute toxicity in ICR mouse assessed as obvious untoward reaction at 1200 to 6742.38, ig administered daily for 2 weeks during compound dosing; assay type: organism-based; settings: in vivo, po, 336 h; method in brief: as §2
Mus musculus [25] = assay: Acute toxicity in ICR mouse assessed as pathological changes in organs and tissues at 1200 to 6742.38, ig administered daily for 2 weeks measured on 15th day; assay type: organism-based; settings: in vivo, po, 336 h
Method in brief: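 ICR mice of both sexes (20 ± 2 g) dosed intragastrically at 1200–6742.38 mg/kg and observed for two weeks. Surviving mice then dissected and examined with the naked eye.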

Rattus norvegicus [26] = assay: Antihypertensive activity in spontaneous hypertensive rat model assessed as reduction in mean blood pressure at 10 mg/kg, po administered for 12 hrs; assay type: functional, organism-based
Method in brief: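 Male SHRs were randomized, n = 6 per group. Compound was suspended in DMSO/oleic acid (1:4) and given by oral gavage; vehicle controls got the same volume of solvent. SBP and DBP were recorded in conscious animals by noninvasive tail-artery manometry. MBP = (SBP − DBP)/3 + DBP. Data are mean ± SEM, with p < 0.05 taken as significant.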

Rattus norvegicus [27] = assay: Effect on heart rate in spontaneous hypertensive rat model at 10 and 15 mg/kg, po; assay type: ADME, organism-based; settings: in vivo
Mus musculus [28] = assay: Acute toxicity in ICR mouse assessed as mortality at 1200 to 6742.38 mg/kg, ig administered daily for 2 weeks during compound dosing; assay type: organism-based; settings: in vivo, po, 336 h; method in brief: as §2

SMILES: CCCCc1nc(Cl)c(C(=O)O)n1Cc1ccc(-c2ccccc2-c2noc(=O)[nH]2)cc1
- k el [1]: 1.11e-05 s⁻¹
- half-life [2]: 15.6 h
- AUC (Kidney): 202.97 ng·h/g
- Tmax [3]: 2 h
- Cmax [4]: 5.8 ng/g
- k el [5]: 1.14e-05 s⁻¹
- half-life [6]: 16.9 h
- AUC (Brain): 123.07 ng·h/g
- Tmax [7]: 0.5 h
- Cmax [8]: 8.91 ng/g
- k el [9]: 1.39e-05 s⁻¹
- half-life [10]: 15.1 h
- AUC (Stomach): 221.03 ng·h/g
- mortality at 336 h [11]: 0%
- mortality at 336 h [12]: 10%
- mortality at 336 h [13]: 20%
- mortality at 336 h [14]: 40%
- mortality at 336 h [15]: 90%
- mortality at 336 h [16]: 100%
- LD50 at 336 h [17]: 2970 mg/kg
- Activity (Mus musculus [18]): Non-toxic
- Activity (Mus musculus [19]): Non-toxic
- Activity (Mus musculus [20]): Non-toxic
- Activity (Mus musculus [21]): Non-toxic
- Activity (Mus musculus [22]): Toxic
- Activity (Mus musculus [23]): Non-toxic
- Activity (Mus musculus [24]): Non-toxic
- Activity (Mus musculus [25]): Non-toxic
- Activity (Rattus norvegicus [26]): Active
- Activity (Rattus norvegicus [27]): Non-toxic
- Activity (Mus musculus [28]): Toxic
